MsrA inh: inhibits bovine methionine sulfoxide reductase A; purified bovine MsrA, absorbance read-out; inhibition, % at 15.5 µM; 0.75% of 360,000 active; in the data active = inhibition above about 4.5%
Tb MetRS inh: blocks T. brucei methionyl-tRNA synthetase activity. purified T. brucei MetRS, ATP depletion, Kinase-Glo luminescence. inhibition, % at 11.9 µM. 0.4% of 360,000 active. AID 624268;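 active = inhibition above a per-plate cutoff of the control wells' mean inhibition plus 3 SD, cut at about 5.5% in these data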
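Material: T. brucei methionyl-tRNA synthetase, purified; reagent: substrates ATP, L-methionine and bulk Escherichia coli tRNA; dosing: 11.9 µM single point; timing: 15 min plus 2 h at 25 °C; detection: luminescence of leftover ATP; evaluation: % inhibition; control set: DMSO-only wells as low control; replicates: singlicate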
proCasp7 act: counter-screen for procaspase-3 activators: activators of human procaspase-7 | P55210 | recombinant procaspase-7, Ac-DEVD-pNA absorbance 405 nm; D23A/D198A/D206A triple mutant, cannot self-cleave; scale: DMSO 0, 5 µM enzyme 100 | activation, % at 8.5 µM | 0.093% of 330,000 active | AID 463210;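 active = percent activation above the screen-wide mean plus 3 SD, cut at about 25% in these data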
Target sequence (P55210 whole entry D23A/D198A/D206A): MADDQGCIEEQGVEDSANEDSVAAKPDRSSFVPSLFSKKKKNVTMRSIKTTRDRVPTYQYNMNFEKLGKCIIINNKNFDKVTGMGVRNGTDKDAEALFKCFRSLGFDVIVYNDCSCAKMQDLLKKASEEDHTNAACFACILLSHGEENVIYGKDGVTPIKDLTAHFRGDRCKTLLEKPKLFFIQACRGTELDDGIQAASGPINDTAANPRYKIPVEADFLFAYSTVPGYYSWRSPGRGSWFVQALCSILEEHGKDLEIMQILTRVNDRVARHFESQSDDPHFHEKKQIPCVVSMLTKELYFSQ
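System: Uncleavable procaspase-7 mutant enzyme; Amount: 2 µM procaspase-7 mutant as dispensed; Schedule: 1 h compound preincubation, 2 h substrate cleavage, 25 °C; Measured by: 405 nm absorbance of p-nitroaniline; Evaluation: percent activation from buffer-corrected 0–120 min absorbance change; Control set: low DMSO alone, high DMSO plus 5 µM PC-7.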
bovine MsrA act: activators of bovine methionine sulfoxide reductase A. purified bovine MsrA, absorbance read-out. 0.3% of 360,000 active. activation, % at 10.6 µM; in the data active = activation above about 7.5%
proCasp3 act: activates human procaspase-3; recombinant procaspase-3 D3A, Ac-DEVD-pNA absorbance 405 nm; activation, % at 8.5 µM; P42574; 0.11% of 330,000 active; AID 463141;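 active = activation above the mean of all tested compounds plus 3 SD, cut at about 21% in these data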
Target sequence (P42574 whole entry D9A/D28A/D175A): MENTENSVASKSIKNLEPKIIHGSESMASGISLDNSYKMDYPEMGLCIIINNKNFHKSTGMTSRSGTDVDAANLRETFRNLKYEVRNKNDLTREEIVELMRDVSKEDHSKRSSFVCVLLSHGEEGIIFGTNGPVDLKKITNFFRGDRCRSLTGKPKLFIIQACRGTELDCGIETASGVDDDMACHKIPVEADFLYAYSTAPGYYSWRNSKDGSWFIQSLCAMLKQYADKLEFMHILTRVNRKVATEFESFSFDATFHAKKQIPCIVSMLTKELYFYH
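Evaluation: percent activation relative to control range; Material: Procaspase-3 D3A mutant, all three cleavage aspartates alanine; Compound: single dose, 8.5 µM nominal compound, 0.8% DMSO; Replication: one well per compound; Signal: absorbance at 405 nm, 0 and 120 min; Schedule: 1 h preincubation plus 2 h reaction at 25 °C.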
Tb MetRS conf: Trypanosoma brucei MetRS inhibition confirmed. 93% of 1,400 active. AID 624412. inhibition, % at 11.9 µM. shares compounds with Tb MetRS inh. T. brucei MetRS enzyme, luminescence (ATP depletion); in the data active = inhibition above about 7%
Jurkat tox: kills Jurkat cells in T. brucei MetRS counterscreen; 12% of 1,400 active; inhibition, % at 8.3 µM; Jurkat cells viability, ATP luminescence; shares compounds with Tb MetRS inh; in the data active = inhibition above about 15%
TbMetRS FP orth: orthogonal test for Trypanosoma brucei MetRS inhibitors; shares compounds with Tb MetRS inh; purified T. brucei MetRS, fluorescence polarization; inhibition, % at 11.9 µM; 44% of 1,400 active; in the data active = inhibition above about 17%
A number is an active result. In the library only some 1.5% were active in any assay of this set; here they are far more common.

Results for COc1ccccc1-c1cnc(C(O)c2cc(Cl)cc(Cl)c2)[nH]1 (centres undefined) ?
MsrA inh: inactive; Tb MetRS inh: 67; bovine MsrA act: inactive; Tb MetRS conf: 88; Jurkat tox: inactive; TbMetRS FP orth: 69

Results for Cc1ccc2nc(SC(C)C(=O)NCc3ccc4c(c3)OCO4)[nH]c2c1 (centres undefined) ?
MsrA inh: inactive; Tb MetRS inh: 13; proCasp7 act: inactive; bovine MsrA act: inactive; proCasp3 act: inactive; Tb MetRS conf: 35; Jurkat tox: inactive; TbMetRS FP orth: inactive

Results for O=C(Cc1c[nH]c2ccccc12)Nc1ccc(Nc2ccncc2)cc1 ?
MsrA inh: inactive

Results for O=C(N=Nc1c(O)[nH]c2c(Cl)cc(Cl)cc12)c1ccccc1O ?
MsrA inh: inactive

Results for S=C(NCc1ccncc1)Nc1cc(Cl)cc(Cl)c1 ?
MsrA inh: inactive; Tb MetRS inh: 10; proCasp7 act: inactive; bovine MsrA act: inactive; proCasp3 act: inactive; Tb MetRS conf: 23; Jurkat tox: inactive; TbMetRS FP orth: inactive

What do the screens show for `COc1ccc(OC)c(-n2c(O)cnc2Nc2nc(C)cc(C)n2)c1`?
MsrA inh: inactive; Tb MetRS inh: inactive; proCasp7 act: inactive; bovine MsrA act: inactive; proCasp3 act: inactive

What do the screens show for `CCOC(=O)Cn1ccc(O)c(Cc2ccc(Cl)cc2Cl)c1=O`?
MsrA inh: inactive; Tb MetRS inh: 23; proCasp7 act: inactive; bovine MsrA act: inactive; proCasp3 act: inactive; Tb MetRS conf: 38; Jurkat tox: inactive; TbMetRS FP orth: inactive

Results for COc1ccc(C2CC(=O)C(c3cc(OC)c(OC)c(OC)c3)=CN2Cc2ccccc2)cc1 (centres undefined) ?
MsrA inh: inactive

What do the screens show for `COC(=O)CCC(=O)Nc1cccc2ccccc12`?
MsrA inh: inactive; Tb MetRS inh: inactive; proCasp7 act: inactive; bovine MsrA act: inactive; proCasp3 act: inactive

How did C=CCN=C1NC(c2ccc(Cl)cc2)C(C(=O)OC)=C(C)N1C (centres undefined) do in these assays?
MsrA inh: inactive

How did O=C(O)[C@@H]1CCCN1C(=O)c1ccccc1N1C(=O)[C@@H]2Cc3c([nH]c4ccccc34)C(c3cccc(Cl)c3)N2C1=O (some centres undefined) do in these assays?
MsrA inh: inactive; Tb MetRS inh: inactive; proCasp7 act: inactive; bovine MsrA act: inactive; proCasp3 act: inactive

How did O=C(CCCn1c(=S)[nH]c2cc3c(cc2c1=O)OCO3)N1CCN(c2ccc(Cl)cc2)CC1 do in these assays?
MsrA inh: inactive; Tb MetRS inh: 8.3; proCasp7 act: inactive; bovine MsrA act: inactive; proCasp3 act: inactive; Tb MetRS conf: 69.8; Jurkat tox: inactive; TbMetRS FP orth: 34.9

What do the screens show for `COC(=O)[C@@]12C[C@@H](CC(=O)N3CCCC3)C(=O)N(Cc3cccc4ccccc34)C1=CCC(C)(C)C2`?
MsrA inh: inactive; Tb MetRS inh: inactive

How did COc1ccc(CN2CCN(c3cc(C)nc4c5c(C)cc(C)nc5nn34)CC2)cc1F do in these assays?
MsrA inh: inactive; Tb MetRS inh: inactive; proCasp7 act: inactive; bovine MsrA act: inactive; proCasp3 act: inactive

How did CCOC(CCn1ccc(O)c(Cc2ccc(Cl)cc2)c1=O)OCC do in these assays?
MsrA inh: inactive; Tb MetRS inh: inactive; proCasp7 act: inactive; bovine MsrA act: inactive; proCasp3 act: inactive

What do the screens show for `Cc1ccc(S(=O)(=O)N2CCN(Cc3nc4ccccc4[nH]3)CC2)cc1C`?
MsrA inh: inactive; Tb MetRS inh: 5.8; proCasp7 act: inactive; bovine MsrA act: inactive; proCasp3 act: inactive; Tb MetRS conf: 17; Jurkat tox: inactive; TbMetRS FP orth: inactive

What do the screens show for `CCOC(=O)C1=C(C(=O)OCC)C2N(Cc3ccc(Br)cc3)c3ccccc3[C@@]23C[C@@H](C(=O)OC)N(S(=O)(=O)c2ccc(C(F)(F)F)cc2)C3=N1` (some centres undefined)?
MsrA inh: inactive

How did COc1ccc(-c2c(C#N)c(N)n(N)c(=O)c2C#N)cc1Cl do in these assays?
MsrA inh: inactive; Tb MetRS inh: inactive; proCasp7 act: inactive; bovine MsrA act: inactive; proCasp3 act: inactive

How did COc1ccc([C@H]2CN(c3ccc(OC)cc3)C(=O)[C@@H]2CC(=O)Nc2ccc(Br)cc2)cc1 do in these assays?
MsrA inh: inactive; Tb MetRS inh: 8.6; bovine MsrA act: inactive; Tb MetRS conf: 19.0; Jurkat tox: inactive; TbMetRS FP orth: inactive

How did CC1=NN(c2ccc(F)cc2)C(=O)C1C(c1cccc(O)c1)c1c(C)[nH]n(-c2ccc(F)cc2)c1=O (centres undefined) do in these assays?
MsrA inh: inactive; Tb MetRS inh: 19; proCasp7 act: inactive; bovine MsrA act: inactive; proCasp3 act: inactive; Tb MetRS conf: inactive; Jurkat tox: inactive; TbMetRS FP orth: inactive

How did O=C(CN1CCOCC1)Nc1nc(-c2ccccc2)cs1 do in these assays?
MsrA inh: inactive; Tb MetRS inh: 6.7; proCasp7 act: inactive; bovine MsrA act: inactive; proCasp3 act: inactive; Tb MetRS conf: inactive; Jurkat tox: inactive; TbMetRS FP orth: inactive

How did C=CCn1c(COc2ccccc2F)nnc1SCC(=O)c1c[nH]c2ccccc12 do in these assays?
MsrA inh: inactive; Tb MetRS inh: 13; proCasp7 act: inactive; bovine MsrA act: inactive; proCasp3 act: inactive; Tb MetRS conf: 17; Jurkat tox: inactive; TbMetRS FP orth: inactive

Results for Cc1c(NS(=O)(=O)c2cc(C(=O)NCc3cccnc3)ccc2Cl)c(=O)n(-c2ccccc2)n1C ?
MsrA inh: inactive; Tb MetRS inh: inactive; proCasp7 act: inactive; bovine MsrA act: inactive; proCasp3 act: inactive

Results for CCN(CC)S(=O)(=O)c1ccc(N2CCOCC2)c(NCC(=O)Nc2ccc(F)cc2)c1 ?
MsrA inh: inactive; Tb MetRS inh: 22; proCasp7 act: inactive; bovine MsrA act: inactive; proCasp3 act: inactive; Tb MetRS conf: 33; Jurkat tox: inactive; TbMetRS FP orth: inactive

How did O=C(NC1CCCCC1)c1ccc([N+](=O)[O-])cc1 do in these assays?
MsrA inh: inactive; Tb MetRS inh: inactive; bovine MsrA act: inactive

How did O=C(N[C@H](Cc1ccccc1)C(=O)N(CCC1=CCCCC1)CC1CC1)[C@H]1O[C@@H](n2ccc(=O)[nH]c2=O)[C@H](O)[C@@H]1O do in these assays?
MsrA inh: inactive

How did COc1cc2c(cc1OC)CN(c1ccc([N+](=O)[O-])cc1C#N)CC2 do in these assays?
MsrA inh: inactive; Tb MetRS inh: 11.2; proCasp7 act: inactive; bovine MsrA act: inactive; proCasp3 act: inactive; Tb MetRS conf: 19.4; Jurkat tox: 19.1; TbMetRS FP orth: inactive

Screens (PubChem)
